Assay outcomes: PubChem BioAssay, several laboratories
This is a sample that favours compounds with a hit; in the whole collection about 2.7% have one here.
NTR1 ag = NTR1 (human) agonism; activation, % at 20 µM; 330,000 tested, 0.17% active; P30989; NTR1-U2OS beta-arrestin-GFP spot imaging, agonist mode;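 active = activation at or above 40% of the spot to cytoplasm intensity ratio, with at least 20 cells analyzed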;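 note: 0% = DMSO without peptide and 100% = 100 nM NTR1 peptide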
PREPL inhibitor = inhibitors of human prolyl oligopeptidase-like enzyme PREPL; Q4J6C6; recombinant PREPL, fluorescence polarization activity-based probe; inhibition, % at 5.96 µM; 320,000 tested, 0.68% active; in the data active = inhibition above about 43%;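 note: 0% = enzyme with DMSO and 100% = wells lacking enzyme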
MC4R antagonist = blocks human MC4R cAMP signaling; P32245; MC4R-expressing cells, MTII-stimulated cAMP, LANCE TR-FRET; inhibition, % at 6.5 µM; 360,000 tested, 0.48% active;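 active = inhibition above its plate's cutoff, the mean of tested wells on that plate plus 3 SD, cut at about 29% in these data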;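 note: 0% = Melanotan II alone and 100% = Melanotan II plus saturating MCL0020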
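Assay system: U2OS-MC4R stable cell line; Also added: Melanotan II; Technique: Eu-cAMP/anti-cAMP TR-FRET, emission 671 nm; Times: 30-min compound, 1-h challenge, 1-h detection, room temperature.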
Lipid droplet = modulators of hepatic lipid droplet formation. inhibition, % at 6.5 µM. AID 1656. 240,000 tested, 0.4% active. AML12 mouse hepatocytes, oleate lipid droplets, BODIPY imaging;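 active = lipid droplet intensity inhibited by at least 50%, with more than 500 cells counted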
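Assay system: AML12 hepatocytes (mouse); Probe or stimulus: oleic acid at 100 µM to induce lipid droplet formation; Dosing: compound at 6.5 µM only; Schedule: compound with oleate, overnight; Detection: fluorescence imaging, 20x objective, two fields per well; Measure: % inhibition of lipid droplet signal.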
MC4R barr agon = activates human MC4R beta-arrestin recruitment. U2OS MC4R beta-arrestin complementation, luminescence; percent of melanotan II response, DMSO zero. activation, % at 8.9 µM. 360,000 tested, 0.98% active;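 active = activation above a per-plate cutoff, the mean activation of sample wells on that plate plus 3 SD, cut at about 8% in these data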
m5-HT2A agonist = activates the mouse 5-HT2A serotonin receptor; CHO-K1 mHTR2A beta-arrestin complementation, luminescence; percent of 30 µM serotonin response; AID 624169; P35363; 360,000 tested, 0.66% active; activation, % at 7.6 µM;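 active = activation above a run cutoff, the mean activation of all tested compounds plus 3 SD, cut at about 14% in these data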;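 note: 0% = plate median of compound wells and 100% = 30 µM serotonin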
MOR ag counter = activates human mu opioid receptor in HTR2A counterscreen; shares compounds with m5-HT2A agonist; U2OS OPRM1 beta-arrestin PathHunter, luminescence; DMSO 0%, DAMGO 9.3 µM 100%; activation, % at 9.3 µM; 2,300 tested, 5.3% active;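 active = mean activation above the mean of DMSO-only wells plus 3 SD, cut at about 0.5% in these data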
Target sequence (P35372 whole entry, looked up): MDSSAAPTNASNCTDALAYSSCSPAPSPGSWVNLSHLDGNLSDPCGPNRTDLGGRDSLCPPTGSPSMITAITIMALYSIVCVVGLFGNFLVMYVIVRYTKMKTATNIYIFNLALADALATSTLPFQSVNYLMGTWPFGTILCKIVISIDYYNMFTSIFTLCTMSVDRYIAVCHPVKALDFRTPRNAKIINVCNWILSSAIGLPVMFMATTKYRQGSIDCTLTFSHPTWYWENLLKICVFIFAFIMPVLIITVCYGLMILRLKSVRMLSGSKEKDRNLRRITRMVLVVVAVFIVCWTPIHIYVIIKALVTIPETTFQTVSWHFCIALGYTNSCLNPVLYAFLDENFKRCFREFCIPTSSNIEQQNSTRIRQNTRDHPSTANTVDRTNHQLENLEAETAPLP
HTR2A ag conf = confirmation of mouse HTR2A serotonin receptor agonists; shares compounds with m5-HT2A agonist; CHO-K1 PathHunter beta-arrestin recruitment, luminescence; DMSO 0%, 30 µM serotonin 100%; activation, % at 7.6 µM; 2,300 tested, 19% active;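 active = mean activation across triplicates above the hit threshold derived in the original primary screen, cut at about 15% in these data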
The depositor's hits bear a star; . = not tested or not shown.

SMILES	NTR1 ag	PREPL inhibitor	MC4R antagonist	Lipid droplet	MC4R barr agon	m5-HT2A agonist	MOR ag counter	HTR2A ag conf
COc1cccc(CN2CCN(c3ncccn3)CC2)c1	-2	11	12	.	-2	36*	0	113*
O=C(C1CCCN(Cc2ccc([N+](=O)[O-])cc2)C1)N1CCCCC1 (stereo unspecified)	1	-7	5	-24	-1	-1	.	.
CCc1c(C)nn(C(=O)/C(C#N)=C\N(C)C)c1C	3	19	-1	2	-2	42*	0	2
O=C(COC(=O)CNC(=O)c1ccc(Cl)cc1Cl)Nc1cccc(S(=O)(=O)N2CCCC2)c1	0	1	6	.	-2	-1	.	.
OCC[C@H]1C[C@@H](O)[C@H](O)[C@@]2(Cc3ccccc3CO2)O1	-1	16	2	.	-1	15*	-1	0
Cc1cc(C)n2nc(CNS(=O)(=O)c3ccc(C(C)(C)C)cc3)nc2n1	.	.	0	.	0	22*	0	2
COc1ccc2nc(C)cc(N/N=C/c3ccccc3)c2c1	0	19	5	.	5	-12	.	.
COc1ccc(Br)cc1C(=O)NC(=S)Nc1ccc(Cl)c(C(=O)O)c1	2	-8	7	-12	0	6	.	.
Cc1ccc(S(=O)(=O)Nc2c(C)n(C)n(-c3ccccc3)c2=O)cc1C(=O)OCC(=O)N1CCCC(C)C1 (stereo unspecified)	0	1	7	11	-4	16*	-1	1
Cc1c(Cc2ccc3c(c2)OCO3)sc(NC(=O)c2ccccc2)c1C(N)=O	10	5	-1	-17	2	15*	0	2
COc1ccc(CN(C)C(=O)c2ccc(NS(=O)(=O)c3ccc(C)c([N+](=O)[O-])c3)cc2)c(OC)c1OC	-1	14	1	.	-1	18*	-1	-4
COc1ccc(CNC(=O)/C=C/c2ccc(OCCCF)cc2)cc1OC	0	12	-1	.	-1	-1	.	.
COc1ccccc1OCCn1ccnc1	-1	7	4	1	-1	16*	-1	-6
CN1CC(=O)Nc2ccc(F)cc2C1=O	0	-2	0	34	3	-1	.	.
CCN(CC(=O)NCc1ccc(F)cc1)C(=O)c1cccnc1SC	2	0	0	-24	1	15*	-1	-6
CCN(CC)S(=O)(=O)c1cccc(C(=O)NC(C(=O)NNC(=O)c2ccccc2F)C(C)C)c1 (stereo unspecified)	.	.	-3	.	0	-2	.	.
O=C(c1cc2nc(-c3ccco3)cc(C(F)(F)F)n2n1)N1CCCc2ccccc21	3	-3	-1	.	-1	23*	-1	-2
O=S(=O)(NC1=NCCCCC1)c1ccc(Cl)cc1Cl	1	19	-1	.	-2	14*	0	-2
Cc1ccc(Oc2ccc(NC(=O)c3ccco3)cc2)cc1	0	4	7	.	2	-4	.	.
O=C(Nc1ccncc1)c1cc(-c2cccc(Br)c2)nc2ccccc12	15	-6	18	.	22*	15*	3.7*	10
COc1ccc(-n2nc(C(=O)NCC(=O)N(C)Cc3ccccc3)c3ccccc3c2=O)cc1OC	2	1	-4	0	-1	-3	.	.
c1ccc(CCN=C2CCCc3c2[nH]c2ccccc32)cc1	0	-3	1	6	1	15*	0	28*
CCn1c(=O)n(CC)c2cc(S(=O)(=O)Nc3ccccc3C)c(C)cc21	0	1	10	40	0	-1	.	.
OCCCn1c(-c2ccccc2)csc1=Nc1ccccc1	2	12	28	12	-1	-4	.	.
O=C(CSc1n[nH]c(-c2ccccc2)n1)Nc1ccc(N2CCOCC2)cc1	0	14	9	-11	-1	3	.	.
SMILES	NTR1 ag	PREPL inhibitor	MC4R antagonist	Lipid droplet	MC4R barr agon	m5-HT2A agonist	MOR ag counter	HTR2A ag conf
O=C(CSc1nc2ccc(Nc3nc(N4CCOCC4)nc(N4CCOCC4)n3)cc2s1)N1CCOCC1	2	9	17	-1	-1	15*	-1	-3
Cc1cc(NN)nc(NS(=O)(=O)c2ccc(Cl)cc2)n1	0	-5	14	6	-1	16*	0	7
COC(=O)c1ccc(/C=N/N2CCN(Cc3ccc(C)cc3C)CC2)cc1	7	8	-3	8	6	18*	0	15*
CS(=O)(=O)N1CCC(C(=O)Nc2cccc(Br)c2)CC1	0	-1	-1	9	-2	-7	.	.
COC(=O)[C@H](Cc1ccc(O)cc1)NC(=O)Cn1cnc2c(OCc3ccccc3)ncnc21	2	32	12	.	-4	15*	.	-3
O=C(NCCCO)C(=O)NCC1OCCCN1S(=O)(=O)c1cccs1 (stereo unspecified)	1	-2	19	-1	3	16*	0.9*	-1
O=C(Nc1cccc([N+](=O)[O-])c1)C1CC(=O)N(C2CCCCC2)C1 (stereo unspecified)	0	13	8	8	1	-1	.	.
CC(=O)c1cc(CN2C(=O)CCC2=O)cs1	0	4	-7	.	0	-3	.	.
CN1OC[C@@H]2CN(Cc3ccccc3)[C@H](c3cccc(Oc4ccccc4)c3)C[C@@H]21	.	.	12	.	1	-1	.	.
Cc1cc(Cl)cc(Cl)c1OCCN1CCCC1	0	-16	3	2	-1	8	.	.
N=C1CCCN1CC(=O)c1ccc(Br)cc1	-1	-6	12	-13	-1	6	.	.
Cc1ccc(NC(=O)c2ccc(OC(=O)c3ccco3)cc2)cc1	0	8	0	-15	-2	18*	0	2
O=C(COC(=O)c1ccco1)Nc1ccc(N2CCOCC2)cc1	0	.	0	.	4	17*	0	-3
O=[N+]([O-])c1ccccc1N/N=C\c1ccccc1F	3	1	1	49	5	0	.	.
O=S(=O)(Nc1cccc(-c2nc3cccnc3s2)c1)c1ccc2c(c1)OCCO2	-2	-60	9	3	0	-5	.	.
